Experimental data: ChEMBL document CHEMBL3044755, “5-Methyl-1,2,3-thiadiazoles synthesized via ugi reaction and their fungicidal and antiviral activities” (J Agric Food Chem, 2010)

Legend:
Thanatephorus cucumeris = assay: Fungicidal activity against Thanatephorus cucumeris at 50 ug/ml by growth inhibition method; format: functional; details: read-out: GI
Procedure, shortened: (§1)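 Mycelial growth inhibition on potato dextrose agar. The panel covered Alternaria solani, Botrytis cinerea, Cercospora arachidicola, C. beticola, Colletotrichum lagenarium, Fusarium oxysporum, Gibberella zeae, Puccinia triticina, Phytophthora infestans, Physalospora piricola, Pellicularia sasakii and Rhizoctonia solani.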

[1] = test system: Botryosphaeria berengeriana; assay: Fungicidal activity against Botryosphaeria berengeriana at 50 ug/ml by growth inhibition method; format: functional; details: read-out: GI; procedure, shortened: as §1
Phytophthora infestans = assay: Fungicidal activity against Phytophthora infestans at 50 ug/ml by growth inhibition method; format: functional; details: read-out: GI; procedure, shortened: as §1
Fusarium oxysporum = assay: Fungicidal activity against Fusarium oxysporum at 50 ug/ml by growth inhibition method; format: functional; details: read-out: GI; procedure, shortened: as §1
Fusarium graminearum = assay: Fungicidal activity against Fusarium graminearum at 50 ug/ml by growth inhibition method; format: functional; details: read-out: GI; procedure, shortened: as §1
Colletotrichum lagenaria = assay: Fungicidal activity against Colletotrichum lagenaria at 50 ug/ml by growth inhibition method; format: functional; details: read-out: GI; procedure, shortened: as §1
Cercospora beticola = assay: Fungicidal activity against Cercospora beticola at 50 ug/ml by growth inhibition method; format: functional; details: read-out: GI; procedure, shortened: as §1
Mycosphaerella arachidis = assay: Fungicidal activity against Mycosphaerella arachidis at 50 ug/ml by growth inhibition method; format: functional; details: read-out: GI; procedure, shortened: as §1
Alternaria solani = assay: Fungicidal activity against Alternaria solani at 50 ug/ml by growth inhibition method; format: functional; details: read-out: GI; procedure, shortened: as §1
Botrytis cinerea = assay: Fungicidal activity against Botryotinia fuckeliana at 50 ug/ml by growth inhibition method; format: functional; details: read-out: GI; procedure, shortened: as §1
Nicotiana tabacum [2] = assay: Induction of systemic acquired resistance activity in TMV infected-Nicotiana tabacum (tobacco) leaves at 50 ug/ml; format: functional
Procedure, shortened: (§2)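 Tobacco/TMV system used for systemic acquired resistance induction. Inhibition ratio calculated from mean lesion numbers on inoculated leaves relative to corresponding control. Tiadinil and ribavirin run as controls.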

Nicotiana tabacum [3] = assay: Phytotoxicity against Nicotiana tabacum (tobacco) plant; format: organism-based; details: in vivo
Nicotiana tabacum [4] = assay: Induction of systemic acquired resistance activity in TMV infected-Nicotiana tabacum (tobacco) leaves at 100 ug/ml; format: functional; procedure, shortened: as §2
Tobacco mosaic virus [5] = assay: In vivo antiviral activity against Tobacco mosaic virus (TMV) infected tobacco leaves assessed as inactivation effect at 100 ug/ml co-treated with virus for 30 min before inoculation onto leaves measured at 2-3 days after viral challenge; format: functional
Procedure, shortened: (§3)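 TMV (5.88 10-2 μg/mL) mixed with equal volume of compound solution for 30 min, then rubbed onto upper three leaves of six-leaf tobacco; solvent on lower three leaves as control. Lesions counted 2-3 days later, three repetitions. Inhibition (%) = (CK − A)/CK × 100 from mean lesion counts.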

Tobacco mosaic virus [6] = assay: In vivo antiviral activity against Tobacco mosaic virus (TMV) infected tobacco leaves assessed as inactivation effect at 500 ug/ml co-treated with virus for 30 min before inoculation onto leaves measured at 2-3 days after viral challenge; format: functional; procedure, shortened: as §3
Tobacco mosaic virus [7] = assay: In vivo antiviral activity against Tobacco mosaic virus (TMV) infected tobacco leaves assessed as protective effect at 100 ug/ml treated 12 hr before viral inoculation measured at 2-3 days after viral challenge; format: functional
Procedure, shortened: (§4)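 Six-leaf tobacco; compound solution smeared over whole leaves, dried in greenhouse, then after 12 h TMV (5.88 10-2 μg/mL) rubbed onto upper three leaves, with solvent on lower three leaves as control. Local lesions counted 2-3 days post-inoculation, three repetitions. Inhibition (%) = (CK − A)/CK × 100 from mean lesion numbers.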

Tobacco mosaic virus [8] = assay: In vivo antiviral activity against Tobacco mosaic virus (TMV) infected tobacco leaves assessed as protective effect at 500 ug/ml treated 12 hr before viral inoculation measured at 2-3 days after viral challenge; format: functional; procedure, shortened: as §4
Tobacco mosaic virus [9] = assay: In vitro antiviral activity against Tobacco mosaic virus (TMV) infected tobacco leaves at 200 ug/ml; format: functional
Tobacco mosaic virus [10] = assay: In vitro antiviral activity against Tobacco mosaic virus (TMV) infected tobacco leaves at 500 ug/ml; format: functional
Rhizoctonia solani = assay: Fungicidal activity against Rhizoctonia solani at 50 ug/ml by growth inhibition method; format: functional; details: read-out: GI; procedure, shortened: as §1
Puccinia triticina = assay: Fungicidal activity against Puccinia triticina at 50 ug/ml by growth inhibition method; format: functional; details: read-out: GI; procedure, shortened: as §1
Tobacco mosaic virus [11] = assay: In vivo antiviral activity against Tobacco mosaic virus (TMV) infected tobacco leaves assessed as curative effect at 100 ug/ml treated after viral inoculation measured at 2-3 days after viral challenge; format: functional
Procedure, shortened: (§5)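 Curative test: whole six-leaf tobacco leaves rubbed with TMV (5.88 10-2 μg/mL), dried in greenhouse, then compound smeared on upper three leaves and solvent on lower three as control. Local lesions scored 2-3 days after inoculation, three repetitions. Inhibition (%) = (CK − A)/CK × 100 on mean lesion numbers.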

Tobacco mosaic virus [12] = assay: In vivo antiviral activity against Tobacco mosaic virus (TMV) infected tobacco leaves assessed as curative effect at 500 ug/ml treated after viral inoculation measured at 2-3 days after viral challenge; format: functional; procedure, shortened: as §5
Tobacco mosaic virus [13] = assay: In vitro antiviral activity against Tobacco mosaic virus (TMV) infected tobacco leaves at 100 ug/ml; format: functional

| Structure (SMILES) | inhibition of growth at 50 µg/mL (Thanatephorus cucumeris) [%] | inhibition of growth at 50 µg/mL [1] [%] | inhibition of growth at 50 µg/mL (Phytophthora infestans) [%] | inhibition of growth at 50 µg/mL (Fusarium oxysporum) [%] | inhibition of growth at 50 µg/mL (Fusarium graminearum) [%] | inhibition of growth at 50 µg/mL (Colletotrichum lagenaria) [%] | inhibition of growth at 50 µg/mL (Cercospora beticola) [%] | inhibition of growth at 50 µg/mL (Mycosphaerella arachidis) [%] | inhibition of growth at 50 µg/mL (Alternaria solani) [%] | inhibition of growth at 50 µg/mL (Botrytis cinerea) [%] | Activity (Nicotiana tabacum [2]) [%] | Activity (Nicotiana tabacum [3]) | Activity (Nicotiana tabacum [4]) [%] | Activity (Tobacco mosaic virus [5]) [%] | Activity (Tobacco mosaic virus [6]) [%] | Activity (Tobacco mosaic virus [7]) [%] | Activity (Tobacco mosaic virus [8]) [%] | inhibition at 200 µg/mL (Tobacco mosaic virus [9]) [%] | inhibition at 500 µg/mL (Tobacco mosaic virus [10]) [%] | inhibition of growth at 50 µg/mL (Rhizoctonia solani) [%] | further results |
| --- | --- | --- | --- | --- | --- | --- | --- | --- | --- | --- | --- | --- | --- | --- | --- | --- | --- | --- | --- | --- | --- |
| Cc1ccc(N(C(=O)c2nnsc2C)C(C(=O)NC(C)C)c2ccc(O)cc2)cc1Cl (configuration not stated) | 65 | 36 | 23 | 23 | 20 | 10 | 17 | 17 | 37 | 76 | 23 | Non-toxic | 41 | 50 | 64 | 8 | 36 | 0 | 4 | – | – |
| Cc1ccc(N(C(=O)c2nnsc2C)C(C(=O)NC(C)C)c2ccccc2F)cc1F (configuration not stated) | 0 | 0 | 44 | – | 27 | 14 | 13 | 0 | 38 | – | 59 | Non-toxic | 7 | 73 | 74 | 27 | 60 | – | 46 | 15 | inhibition of growth at 50 µg/mL (Puccinia triticina): 0%; Activity (Tobacco mosaic virus [11]): 47%; Activity (Tobacco mosaic virus [12]): 60%; inhibition at 100 µg/mL (Tobacco mosaic virus [13]): 16% |
| Cc1ccc(N(C(=O)c2nnsc2C)C(C(=O)NC(C)C)c2ccc([N+](=O)[O-])cc2)cc1F (configuration not stated) | 22 | 0 | 13 | – | 0 | 0 | 25 | 27 | 0 | – | 66 | Non-toxic | 7 | 65 | 62 | 26 | 27 | – | 25 | 17 | inhibition of growth at 50 µg/mL (Puccinia triticina): 0%; Activity (Tobacco mosaic virus [11]): 0%; Activity (Tobacco mosaic virus [12]): 17%; inhibition at 100 µg/mL (Tobacco mosaic virus [13]): 9% |
| Cc1ccc(N(C(=O)c2nnsc2C)C(C(=O)NC2CCCCC2)c2ccc(F)cc2)cc1F (configuration not stated) | 87 | 0 | 25 | – | 0 | 14 | 0 | 9 | 0 | – | 41 | Non-toxic | 41 | 69 | 79 | 6 | 17 | – | 44 | 2 | inhibition of growth at 50 µg/mL (Puccinia triticina): 0%; Activity (Tobacco mosaic virus [11]): 20%; Activity (Tobacco mosaic virus [12]): 52%; inhibition at 100 µg/mL (Tobacco mosaic virus [13]): 24% |
| Cc1ccc(N(C(=O)c2nnsc2C)C(C(=O)NC(C)C)c2ccc(F)cc2)cc1Cl (configuration not stated) | 63 | 36 | 5 | 14 | 27 | 17 | 25 | 13 | 42 | 70 | – | – | – | – | – | – | – | 14 | 19 | – | – |
| Cc1ccc(N(C(=O)c2nnsc2C)C(C(=O)NC(C)C)c2ccccc2C(F)(F)F)cc1Cl (configuration not stated) | 57 | 43 | 13 | 10 | 24 | 17 | 23 | 18 | 36 | 70 | – | – | – | – | – | – | – | 29 | 16 | – | – |
| Cc1ccc(N(C(=O)c2nnsc2C)C(C(=O)NC(C)C)c2ccc(Cl)cc2)cc1Cl (configuration not stated) | 60 | 47 | 19 | 26 | 4 | 7 | 9 | 21 | 37 | 76 | – | – | – | – | – | – | – | 25 | 32 | – | – |
| Cc1ccc(N(C(=O)c2nnsc2C)C(C(=O)NC(C)C)c2cccc(C(F)(F)F)c2)cc1Cl (configuration not stated) | 26 | 44 | 0 | 14 | 50 | 17 | 25 | 13 | 37 | 76 | – | – | – | – | – | – | – | 17 | 41 | – | – |
| Cc1ccc(N(C(=O)c2nnsc2C)C(C(=O)NC(C)C)c2ccccc2Cl)cc1Cl (configuration not stated) | 72 | 27 | 23 | 23 | 23 | 13 | 25 | 21 | 49 | 76 | – | – | – | – | – | – | – | 3 | 8 | – | – |
